Results as given in ChEMBL document CHEMBL1157359, “Binding of ceftobiprole and comparators to the penicillin-binding proteins of Escherichia coli, Pseudomonas aeruginosa, Staphylococcus aureus, and Streptococcus pneumoniae” (Antimicrob Agents Chemother, 2007).
Converted amounts (≈) assume the structure as drawn.

Tests used:
[1] = target: T1, Penicillin-binding protein 2 (Staphylococcus aureus, UniProt Q53729); test: Inhibition of bocillin FL binding to methicillin-susceptible Staphylococcus aureus ATCC 29213 penicillin-binding protein 2
T1 sequence (Q53729 whole entry): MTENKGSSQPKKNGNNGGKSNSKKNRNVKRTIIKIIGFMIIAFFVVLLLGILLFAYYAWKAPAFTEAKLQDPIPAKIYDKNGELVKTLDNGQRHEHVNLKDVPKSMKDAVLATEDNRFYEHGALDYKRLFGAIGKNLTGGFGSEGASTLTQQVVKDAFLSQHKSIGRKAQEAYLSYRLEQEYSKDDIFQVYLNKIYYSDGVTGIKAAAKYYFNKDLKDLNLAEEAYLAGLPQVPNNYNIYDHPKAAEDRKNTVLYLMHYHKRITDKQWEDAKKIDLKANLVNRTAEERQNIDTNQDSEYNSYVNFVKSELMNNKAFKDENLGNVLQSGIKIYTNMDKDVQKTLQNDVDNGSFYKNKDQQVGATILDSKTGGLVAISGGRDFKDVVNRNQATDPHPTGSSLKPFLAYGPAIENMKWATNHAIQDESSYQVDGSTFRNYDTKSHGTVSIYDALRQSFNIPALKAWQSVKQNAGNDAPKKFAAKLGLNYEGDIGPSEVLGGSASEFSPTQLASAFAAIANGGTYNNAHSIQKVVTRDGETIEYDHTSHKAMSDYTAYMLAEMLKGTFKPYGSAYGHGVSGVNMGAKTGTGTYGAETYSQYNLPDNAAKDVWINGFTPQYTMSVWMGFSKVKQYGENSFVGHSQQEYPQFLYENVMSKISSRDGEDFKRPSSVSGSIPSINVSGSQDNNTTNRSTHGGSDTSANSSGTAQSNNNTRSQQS
How it was run: (§1)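 Isolated S. aureus ATCC 29213 PBPs exposed to drug over 0.001 μg/ml to 50 μg/ml, followed by Bocillin FL labeling and fluorescence imaging. IC50 is 50% inhibition of Bocillin FL binding relative to no-drug control.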

[2] = Inhibition of bocillin FL binding to Pseudomonas aeruginosa PAO1 penicillin-binding protein 4
How it was run: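 P. aeruginosa PAO1 PBPs were isolated and competed with 10 drug concentrations from 0.06 μg/ml to 32 μg/ml before Bocillin FL labeling. Bands were detected by fluorescence imaging. IC50 was taken as 50% inhibition of Bocillin FL binding versus the no-drug sample.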

[3] = Inhibition of bocillin FL binding to penicillin-susceptible Streptococcus pneumoniae OC 8865 penicillin-binding protein 2x
How it was run: (§2)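 Whole S. pneumoniae cells were used rather than isolated membranes. Cells were competed with drug and then labeled with Bocillin FL, and PBP bands were visualized by fluorescence imaging. IC50 is the drug concentration that inhibits Bocillin FL binding to each PBP by 50% relative to a no-drug control.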

[4] = tested on: Streptococcus pneumoniae; test: Antibacterial activity against penicillin-resistant Streptococcus pneumoniae OC 8819 by CLSI method; type: functional
[5] = target: T2, Penicillin-binding protein 3 (Staphylococcus aureus, UniProt Q5D1F0); test: Inhibition of bocillin FL binding to methicillin-susceptible Staphylococcus aureus ATCC 29213 penicillin-binding protein 3; how it was run: as §1
T2 sequence (Q5D1F0 whole entry): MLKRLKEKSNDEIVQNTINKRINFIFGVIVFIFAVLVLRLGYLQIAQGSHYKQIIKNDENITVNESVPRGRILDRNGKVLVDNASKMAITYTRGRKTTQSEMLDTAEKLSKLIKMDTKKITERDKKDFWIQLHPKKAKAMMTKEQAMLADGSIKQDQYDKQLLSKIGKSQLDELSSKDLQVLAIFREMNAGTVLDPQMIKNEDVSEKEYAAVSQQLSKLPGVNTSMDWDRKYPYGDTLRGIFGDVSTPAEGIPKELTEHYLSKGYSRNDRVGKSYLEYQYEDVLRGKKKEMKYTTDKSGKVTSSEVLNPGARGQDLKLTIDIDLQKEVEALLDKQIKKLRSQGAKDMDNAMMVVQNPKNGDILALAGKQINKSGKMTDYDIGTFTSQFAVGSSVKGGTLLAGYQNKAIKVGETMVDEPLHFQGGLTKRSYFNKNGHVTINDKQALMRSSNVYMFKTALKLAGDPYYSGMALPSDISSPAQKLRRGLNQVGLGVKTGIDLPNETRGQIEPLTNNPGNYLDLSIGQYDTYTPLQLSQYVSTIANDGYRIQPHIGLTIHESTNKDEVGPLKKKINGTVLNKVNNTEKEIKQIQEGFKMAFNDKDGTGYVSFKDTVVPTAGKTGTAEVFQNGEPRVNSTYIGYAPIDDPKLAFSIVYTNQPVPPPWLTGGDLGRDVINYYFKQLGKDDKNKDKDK

[6] = Inhibition of bocillin FL binding to penicillin-resistant Streptococcus pneumoniae OC 8819 penicillin-binding protein 2a; how it was run: as §2
[7] = Inhibition of bocillin FL binding to penicillin-susceptible Streptococcus pneumoniae OC 8865 penicillin-binding protein 1a; how it was run: as §2
[8] = Inhibition of bocillin FL binding to penicillin-susceptible Streptococcus pneumoniae OC 8865 penicillin-binding protein 3; how it was run: as §2
[9] = target: T3, Penicillin-binding protein 1 (Staphylococcus aureus, UniProt Q53725); test: Inhibition of bocillin FL binding to methicillin-susceptible Staphylococcus aureus ATCC 29213 penicillin-binding protein 1; how it was run: as §1
T3 sequence (Q53725 whole entry): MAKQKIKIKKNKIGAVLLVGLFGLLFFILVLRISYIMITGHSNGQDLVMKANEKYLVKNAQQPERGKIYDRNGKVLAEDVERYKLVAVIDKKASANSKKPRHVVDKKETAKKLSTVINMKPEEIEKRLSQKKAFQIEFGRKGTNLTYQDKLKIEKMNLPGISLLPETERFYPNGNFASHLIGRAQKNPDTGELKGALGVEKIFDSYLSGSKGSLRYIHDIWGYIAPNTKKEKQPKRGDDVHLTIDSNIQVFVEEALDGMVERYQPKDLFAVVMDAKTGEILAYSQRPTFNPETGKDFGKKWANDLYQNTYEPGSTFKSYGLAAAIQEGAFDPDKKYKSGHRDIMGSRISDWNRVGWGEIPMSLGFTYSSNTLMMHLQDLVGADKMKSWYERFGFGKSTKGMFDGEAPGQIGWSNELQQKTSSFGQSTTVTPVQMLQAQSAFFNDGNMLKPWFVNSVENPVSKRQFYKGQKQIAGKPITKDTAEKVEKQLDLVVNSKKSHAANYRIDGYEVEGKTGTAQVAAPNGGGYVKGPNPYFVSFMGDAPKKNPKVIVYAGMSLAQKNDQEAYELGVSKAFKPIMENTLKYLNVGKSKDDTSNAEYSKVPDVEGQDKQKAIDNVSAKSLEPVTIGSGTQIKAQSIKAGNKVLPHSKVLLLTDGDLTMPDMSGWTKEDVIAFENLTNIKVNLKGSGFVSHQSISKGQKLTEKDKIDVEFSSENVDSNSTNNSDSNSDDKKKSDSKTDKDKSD

[10] = tested on: Staphylococcus aureus; test: Antibacterial activity against methicillin-susceptible Staphylococcus aureus ATCC 29213 by CLSI method; type: functional

Nc1nc(/C(=N/O)C(=O)N[C@@H]2C(=O)N3C(C(=O)O)=C(/C=C4\CCN([C@@H]5CCNC5)C4=O)CS[C@H]23)ns1 [CEFTOBIPROLE]
IC50 [1]: 935 nM | IC50 [2]: 0.2 µg/mL (≈ 0.374 µM) | IC50 [3]: 0.01 µg/mL (≈ 0.0187 µM) | MIC [4]: 1 µg/mL (≈ 1.87 µM) | IC50 [5]: 93.5 nM | IC50 [6]: 0.1 µg/mL (≈ 0.187 µM) | IC50 [7]: 0.03 µg/mL (≈ 0.0561 µM) | IC50 [8]: 0.02 µg/mL (≈ 0.0374 µM) | IC50 [9]: 187 nM | MIC [10]: 0.25 µg/mL (≈ 0.468 µM)

CC(C)(O/N=C(\C(=O)N[C@@H]1C(=O)N2C(C(=O)[O-])=C(C[n+]3ccccc3)CS[C@H]12)c1csc(N)n1)C(=O)O [CEFTAZIDIME]
IC50 [2]: 2 µg/mL (≈ 3.66 µM)

CO/N=C(\C(=O)N[C@@H]1C(=O)N2C(C(=O)O)=C(CSc3nc(=O)c(O)nn3C)CS[C@H]12)c1csc(N)n1 (stereo in doubt) [CEFTRIAXONE]
IC50 [1]: 180 nM | IC50 [3]: 0.03 µg/mL (≈ 0.0541 µM) | MIC [4]: 8 µg/mL (≈ 14.4 µM) | IC50 [5]: 1800 nM | IC50 [6]: 0.5 µg/mL (≈ 0.902 µM) | IC50 [7]: 0.01 µg/mL (≈ 0.018 µM) | IC50 [8]: 0.02 µg/mL (≈ 0.0361 µM) | IC50 [9]: 902 nM | MIC [10]: 2 µg/mL (≈ 3.61 µM)
